Only some compounds are listed: those with a hit (about 1.4% of all), similar ones and a draw of the others.
CDK5 p35 inh = inhibitors of human CDK5/p35 kinase, primary screen, biochemical, single concentration; Cyclin-dependent kinase 5 (Homo sapiens) + Cyclin-dependent kinase 5 activator 1 (Homo …; Recombinant CDK5/p35, ADP-Glo luminescence, 60 min; inhibition, % at 10 µM; hit rate 0.01% among 330,000; AID 488839, 2010;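 active means highest replicate inhibition of at least 50% and at least 75% of replicates reaching 50%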
Target sequence (Q00535 whole entry, looked up): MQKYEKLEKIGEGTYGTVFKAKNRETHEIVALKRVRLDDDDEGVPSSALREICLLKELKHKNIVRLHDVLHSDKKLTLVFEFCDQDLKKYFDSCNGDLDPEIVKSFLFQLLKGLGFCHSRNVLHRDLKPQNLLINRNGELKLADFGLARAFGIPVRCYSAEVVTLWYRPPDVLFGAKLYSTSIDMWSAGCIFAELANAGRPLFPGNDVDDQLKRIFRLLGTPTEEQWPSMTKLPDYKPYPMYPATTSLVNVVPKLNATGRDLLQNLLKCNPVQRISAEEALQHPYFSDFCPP
Target sequence (Q15078 whole entry, looked up): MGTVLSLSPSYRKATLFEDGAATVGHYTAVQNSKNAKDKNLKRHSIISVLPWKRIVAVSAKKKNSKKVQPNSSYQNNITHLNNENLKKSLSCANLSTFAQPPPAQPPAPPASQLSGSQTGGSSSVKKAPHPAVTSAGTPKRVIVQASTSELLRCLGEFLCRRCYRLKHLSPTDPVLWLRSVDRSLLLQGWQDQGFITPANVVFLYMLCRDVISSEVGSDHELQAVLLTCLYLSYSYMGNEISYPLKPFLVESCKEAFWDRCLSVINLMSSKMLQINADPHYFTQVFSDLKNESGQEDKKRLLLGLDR
PvdQ acylase = P. aeruginosa PvdQ acylase inhibitors, primary screen, biochemical, fluorescence, plate reader and imaging, single point. PvdQ acylase [Pseudomonas aeruginosa LESB58]. hit rate 0.063% among 340,000. AID 488965, 2010. inhibition, % at 10 µM. purified PvdQ acylase; in the data active means inhibition above about 30%, passing the limit was not always enough
CAL PDZ FP-1 = untagged CAL PDZ binding inhibitors, primary screen, biochemical, fluorescence polarization, HTS; Golgi-associated PDZ and coiled-coil motif-containing protein (Homo sapiens), Q9HD26; hit rate 0.92% among 300,000; inhibition, % at 24.9 µM; purified CAL PDZ, TMR-peptide fluorescence polarization, 1 h;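 active means mean inhibition of at least 30% with at least half of replicates also reaching 30%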
DYRK1A inh = rat Dyrk1A kinase inhibitors, primary screen, biochemical, single point, plate reader; hit rate 0.43% among 310,000; AID 504441, 2011; ADP-Glo luminescence, NFATc1 peptide; inhibition, % at 12.5 µM; in the data active means inhibition above about 50%
TbMetRS inhib = T. brucei MetRS inhibitors, primary screen, biochemical, luminescence. methionyl-tRNA synthetase (Trypanosoma brucei brucei). purified T. brucei MetRS, ATP depletion, Kinase-Glo luminescence. inhibition, % at 11.9 µM. hit rate 0.4% among 360,000;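 active means inhibition above a per-plate cutoff of the control wells' mean inhibition plus 3 SD, cut at about 5.5% in these data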
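Dosing: 11.9 µM compound single dose, 0.9% DMSO; Assay system: purified T. brucei MetRS enzyme; Measured by: Kinase-Glo luciferase luminescence reporting remaining unconsumed ATP; Schedule: 15 min plus 2 h at 25 °C.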
CAL PDZ FP-2 = CAL PDZ peptide-binding inhibitors, primary screen, biochemical, fluorescence polarization, Cer-tagged CAL PDZ, HTS; inhibition, % at 20 µM; AID 504414, 2011; hit rate 0.02% among 330,000; purified CAL PDZ, TMR-peptide fluorescence polarization, 1 h;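 active means highest replicate inhibition of at least 40%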
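System: purified tagged CAL PDZ domain construct (CerCALP). Schedule: 1 h incubation at room temperature before polarization reading. Medium: 25 mM sodium phosphate pH 7.4, 150 mM NaCl, TCEP, IgG, Thesit. Read-out: percent inhibition from loss of millipolarization. Measured by: FP readout, S and P plane fluorescence. Probe or stimulus: fluorescent TMR peptide probe.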
Numbers stand for hits; – = inactive; · = no result given; ! = a repeat was not active.

SMILES	CDK5 p35 inh	PvdQ acylase	CAL PDZ FP-1	DYRK1A inh	TbMetRS inhib	CAL PDZ FP-2
O=C(NCc1cccs1)C1C(=O)Nc2ccccc2C(=O)N1C1CCCC1 (stereo unspecified)	·	·	·	·	–	·
CC(C)(C)CC(=O)NC(=S)Nc1ccccc1[N+](=O)[O-]	–	–	101	–	–	–
Cc1ccc(-c2cc(-c3c(C)nn(C)c(=O)c3N)[nH]n2)cc1	–	–	41.5	–	–	–
COc1ccccc1NC(=S)NNC(=O)c1ccc(Cl)cc1Cl	–	–	48.7	–	–	–
CC1=C(C(=O)N(C)C)CC(CC(=O)NCCN2CCOCC2)C(=O)N1CCCN1CCCC1=O (stereo unspecified)	·	·	·	·	–	·
CCCc1cc(-c2[nH]ncc2-c2ccc3c(c2)OCCCO3)c(O)cc1O	–	–	–	58	–	–
CCOC(=O)C1(Cc2ccc(OC)cc2)CCN(C(=O)CCc2cnccn2)CC1	–	–	76	–	–	–
Cc1c(C(=O)NCc2cccc(C(F)(F)F)c2)sc(=O)n1Cc1cccc(F)c1	·	·	·	·	–	·
Nc1ccn(C2OC(CCl)C(O)C2O)c(=O)n1 (stereo unspecified)	·	·	·	·	–	·
CCSc1nc2nccnc2c(=O)[nH]1	–	–	96	·	–	–
Nc1nc(C2CCCN2S(=O)(=O)c2ccc(Cl)cc2)cs1 (stereo unspecified)	–	–	46	–	–	–
CCOCc1nnc(NC(=O)C2CC(=O)N(CCc3ccc(F)cc3)C2)s1 (stereo unspecified)	–	–	–	–	–	–
CC(=O)c1ccc(OCc2cc(C(=O)NCCc3ccc(Cl)cc3)no2)cc1	–	–	68	–	–	–
COc1ccc(CCNC(=O)c2c(C)nn(CC(C)C)c2Cl)cc1OC	–	–	–	–	–	–
Cn1cnc(S(=O)(=O)N2CCCCC2c2cc(C(=O)Nc3cccc4c3CCCC4)no2)c1 (stereo unspecified)	·	·	·	·	–	·
O=C(Nc1cccc(Cl)c1)N1CCN(C/C=C/c2ccccc2)CC1	–	–	48	–	–	–
CCN(CC)S(=O)(=O)c1ccc(NC(=S)NC(=O)C(C)C)cc1	–	–	–	–	–	–
Cc1cc(=O)n2nc(N3CCC(C(=O)NCCc4ccc(Cl)cc4)CC3)sc2n1	–	–	68	–	–	–
Cc1nn(C)c(C(=O)Sc2cccc(Cl)c2)c1[N+](=O)[O-]	–	–	94.6	–	–	–
CCOCc1cc(=O)[nH]c(SC)n1	–	–	70	–	–	–
Cc1ccc2nc(SC(C)C(=O)NC3CCCC3)[nH]c2c1 (stereo unspecified)	–	–	–	·	–	–
CN(C)S(=O)(=O)c1cc(NC(=O)Cn2ccsc2=N)ccc1Cl	–	–	101.0	–	–	–
COC(=O)c1ccccc1NC(=O)CSc1nncn1-c1cccnc1	–	–	–	–	–	–
O=C(O)CSc1nc2c(c(C(F)(F)F)n1)CCCC2	–	–	78!	–	–	–
CCN(CCCNc1cc2c(c(N)c1S(=O)(=O)O)C(=O)c1ccccc1C2=O)c1ccccc1	·	·	·	·	–	·
SMILES	CDK5 p35 inh	PvdQ acylase	CAL PDZ FP-1	DYRK1A inh	TbMetRS inhib	CAL PDZ FP-2
Cc1ccc(CN2C(=NC(=O)CCC(=O)O)SC3CS(=O)(=O)CC32)cc1 (stereo unspecified)	–	–	–	–	–	–
COC(=O)[C@@]12C[C@@H](CC(=O)NCc3cccc(C(F)(F)F)c3)C(=O)N(CCc3ccc(OC)c(OC)c3)C1=CCC(C)(C)C2	·	·	·	·	–	·
CCCCOCCCNC(=O)C[C@@H]1C[C@@]2(C(=O)OC)CCCCC=C2N(Cc2cccc3ccccc23)C1=O	·	·	·	·	–	·
O=C1CSC(c2ccc([N+](=O)[O-])cc2)N1Cc1ccccc1 (stereo unspecified)	–	–	–	–	–	–
COc1ccc(OC)c(NC(=O)NNC(=O)c2cc3occc3[nH]2)c1	–	–	–	–	9.2	–
CC1(C(=O)NCc2ccccc2)CSCC(=O)N1C1CC1 (stereo unspecified)	·	·	·	·	–	·
Cn1cccc1C(C#N)c1cccc(F)c1C#N (stereo unspecified)	–	60.5	–	–	–	–
COC(=O)C1=C(N)Oc2cc(C)n(Cc3cccnc3)c(=O)c2C1c1cccc(OC)c1OC (stereo unspecified)	–	–	–	–	–	–
Cc1ccc(C(=O)N/C(=C/c2ccc(-c3cc(C(F)(F)F)ccc3Cl)o2)C(=O)NCc2cccnc2)cc1	–	–	–	–	–	–
O=C(CCN1CCN(C/C=C/c2ccccc2)CC1)Nc1ccc(Cl)cc1	–	–	–	–	–	–
N#CC(OC(=O)c1ccccc1)c1cccc([N+](=O)[O-])c1 (stereo unspecified)	–	72.0	–	–	–	–
CC(C)(O)CN(C(=O)C(c1ccccc1)c1ccccc1)C1CCCCC1	–	–	31	–	–	–
O=S1(=O)CC/C(=N\Nc2ccccc2)c2ccsc21	–	–	33	–	–	–
Cc1c(Br)ccc(NC(=O)CCN2C(=O)C3C4CCC(C4)C3C2=O)c1C (stereo unspecified)	–	–	32.0	·	–	–
COCCN(C(=O)c1ccco1)c1nnc(-c2ccc(F)cc2)s1	–	–	40	–	–	–
Cc1ccc(S(=O)(=O)NC(CC(C)C)C(=O)N2CC(C)OC(C)C2)cc1 (stereo unspecified)	–	–	75.5	–	–	–
Cc1cccc(C)c1-n1nnnc1C(c1cc2ccccc2o1)N1CCN(C/C=C/c2ccccc2)CC1 (stereo unspecified)	·	·	·	·	–	·
O=C(CCc1ccccc1F)N1CCN(c2ccc(C(F)(F)F)cn2)CC1	–	–	45	–	–	–
CCCCn1nnnc1C(c1cc2ccccc2o1)N1CCN(c2ccncc2)CC1 (stereo unspecified)	·	·	·	·	–	·
CC(=O)Nc1cccc(-c2nn[nH]n2)c1	–	–	–	–	–	–
CCCCNC(=O)c1c(N)[nH]c(C(=O)c2ccccc2)c1-c1ccc(Cl)cc1	·	·	·	·	–	·
O=C(Nc1cccc([N+](=O)[O-])c1)c1cc(S(=O)(=O)Nc2ccccn2)ccc1Cl	–	–	44	–	–	–
Cc1cc(C)c2c(c1)/C(=N/NC(=O)c1ccc(O)cc1)CCC2	–	–	69	–	–	–
CCOc1ccc(C(=O)/C=C/c2ccc(OC)c(OC)c2)cc1	–	–	61	·	–	–
COc1ccc(/C=N/NC(=O)c2cccc(O)c2)cc1Cn1nc(C)c([N+](=O)[O-])c1C	–	–	53	–	–	–
CC(=O)N1c2ccc(S(=O)(=O)N3CCC(C(=O)Nc4cc(C)ccn4)CC3)cc2CC1C (stereo unspecified)	–	–	67	–	–	–

Compound activity from PubChem BioAssay.
